# From paper PMC12808645 (Nature Communications, 2025)
# Tests used:
# Nan only, Y177A = assay: [3H]-AP binding to Nan-only membranes, Y177A; set-up: species or system Halyomorpha halys
# Outline: (§1)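 Nan expressed in HEK293S GnTI- suspension cells (1–1.5 M/mL) by 3% (v/v) baculovirus, ~1 day at 37 °C then 48 h at 25 °C. Membranes were made by sonication and spun at 300 × g 10 min then 50,000 × g 2 h. Saturation binding used 60–100 µg membranes with [3H]-AP in pH 7.4 HEPES binding buffer (CaCl2, MgCl2, 0.0025% Tween-20), 3 h at room temperature. Samples were filtered on 0.1% PEI-treated filters, washed thrice with ice-cold buffer, and counted by scintillation. Nonspecific binding was set with 500-fold excess unlabeled AP.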
# Nan only, WT = assay: [3H]-AP binding to Nan-only membranes, WT; set-up: species or system Halyomorpha halys; conditions: read-out: [3H]-AP binding Kd
# Outline: as §1
# Nan only, Y172A = assay: [3H]-AP binding to Nan-only membranes, Y172A; set-up: species or system Halyomorpha halys; conditions: NanY172A
# Outline: as §1
# stink bug Nan-Iav [1] = biological target: stink bug Nan-Iav; set-up: species or system Halyomorpha halys; conditions: read-out: [3H]-AP binding Kd
# Drosophila Nan-Iav = conditions: cited from earlier work
# Nan-IavY325A = assay type: binding, Halyomorpha halys
# Nan-IavW701A = assay: Whole-cell electrophysiology, Nan-IavW701A; assay type: cell-based, Halyomorpha halys; conditions: 1 mM Ca2+
# Nan-Iav(∆697-C) = assay type: cell-based, Halyomorpha halys; conditions: 1 mM Ca2+, Δ C-ter (Iav∆(697-986))
# stink bug Nan-Iav [2] = assay type: binding, Halyomorpha halys
compound,measurement,setting,value
C[C@]1(COC(=O)C2CC2)[C@@H]2C[C@H](O)[C@@]3(C)Oc4cc(-c5cccnc5)oc(=O)c4[C@H](O)[C@@H]3[C@@]2(C)CC[C@@H]1OC(=O)C1CC1 [[^3H]-AP],[3H]-AP binding Kd,"Nan only, Y177A",lacks measurable binding
same,Kd,"Nan only, WT",0.089 nM
same,higher [3H]-AP Kd compared to WT Nan,"Nan only, Y172A",7.5 fold
same,Kd,stink bug Nan-Iav [1],0.017 nM
"NC(=O)c1cccnc1 [NAM, nicotinamide]",EC50,Drosophila Nan-Iav,14000 nM
same,NAM binding (in words),Nan-IavY325A,eliminated NAM binding
[Ca+2] [Ca^2+],% inhibition of inward current,Nan-IavW701A,~ 10%
same,% inhibition of inward current,Nan-Iav(∆697-C),~ 10%
"CC1=NNC(=O)N(/N=C/c2cccnc2)C1 [PM, pymetrozine]",binding mode versus [3H]-AP,stink bug Nan-Iav [2],competitive binding
